Measured values from different studies.
Each line is one published result; the experiments were not run side by side.
Cell line: Vero
Effect on: cell growth or viability

SMILES | technique | time | CC50
O=C(Nc1ccc(F)c(Cl)c1)c1cc(Cl)ccc1O | MTT | 72 h | < 5 µg/mL
COc1ccc(CN2C(=O)c3ccccc3C2CB2OC(C)(C)C(C)(C)O2)cc1 (stereo not drawn) | – | – | 2.3 µM
NC(=O)c1ncn([C@@H]2O[C@H](CO)[C@@H](O)[C@H]2O)n1 | MTT | 72 h | > 200 µM
COc1ccc(NCc2ccc(Oc3ccccn3)cc2)cc1 | MTT | 72 h | > 300 µM
CC(C(=O)O)N1c2nc(-c3ccc(Cl)cc3)c(C#N)c(=O)n2NC1c1ccccc1O (stereo not drawn) | MTT | 72 h | 500 µg/mL
Cc1ccc(NCc2ccc(Oc3ccccn3)cc2)cc1 | MTT | 72 h | > 300 µM
COC(=O)N[C@@H](C[S+]([O-])Cc1ccccc1)C(=O)N1CCC[C@H]1c1ncc(-c2ccc(-c3ccc(-c4cnc([C@@H]5CCCN5C(=O)[C@@H](NC(=O)OC)C(C)C)[nH]4)cc3)cc2)[nH]1 (stereo partly drawn) | – | – | 4 µM
Fc1ccccc1NCc1ccc(Oc2ccccn2)cc1 | MTT | 72 h | > 300 µM
O=C(Nc1ccc(Cl)c(C(F)(F)F)c1)c1ccccc1O | MTT | 72 h | < 10 µg/mL
CC1(C)OB(CC2c3ccccc3C(=O)N2C2CCCCC2)OC1(C)C (stereo not drawn) | – | – | 175 µM
O=C(Nc1ccc(Cl)c(C(F)(F)F)c1)c1cc(Cl)ccc1O | MTT | 72 h | 5 µg/mL
Cc1ccccc1NCc1ccc(Oc2ccccn2)cc1 | MTT | 72 h | > 300 µM
CCOC(=O)C1=C(C)N2NC(c3ccccc3O)N(C(Cc3c[nH]c4ccccc34)C(=O)O)C2=NC1c1ccc(Cl)cc1 (stereo not drawn) | MTT | 72 h | 250 µg/mL
Clc1cccc(NCc2ccc(Oc3ccccn3)cc2)c1 | MTT | 72 h | > 300 µM
O=C(Nc1ccc(Cl)cc1)c1cc(Cl)ccc1O | MTT | 72 h | 20 µg/mL
COC(=O)N[C@H](C(=O)N1CCC[C@H]1c1nc(-c2ccc(-c3ccc(-c4c[nH]c([C@@H]5CCCN5C(=O)[C@@H](NC(=O)OC)C(C)C)n4)cc3)cc2)c[nH]1)C(C)C | – | – | 26 µM
CC(C(=O)O)N1c2nc(-c3ccc(Cl)cc3)c(C#N)c(=O)n2NC1(C)c1ccccc1O (stereo not drawn) | MTT | 72 h | 250 µg/mL
O=C(Nc1ccc(Br)c(C(F)(F)F)c1)c1ccccc1O | MTT | 72 h | < 5 µg/mL
COC(=O)N[C@H](C(=O)N1C[C@H](N=[N+]=[N-])C[C@H]1c1ncc(-c2ccc(-c3ccc(-c4cnc([C@@H]5C[C@@H](N=[N+]=[N-])CN5C(=O)[C@@H](NC(=O)OC)C(C)C)[nH]4)cc3)cc2)[nH]1)C(C)C | – | – | > 100 µM
O=C(Nc1ccc(F)c(F)c1)c1cc(Cl)ccc1O | MTT | 72 h | < 5 µg/mL
Brc1cccc(NCc2ccc(Oc3ccccn3)cc2)c1 | MTT | 72 h | > 300 µM
